From PubChem
NR2E3 ag-1 – activates human photoreceptor nuclear receptor NR2E3; inhibition of corepressor binding, % at 4.78 µM; actives 0.12% (n = 320,000); GST-NR2E3/biotin-RetCOR TR-FRET, 1536-well; Q9Y5X4;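 active = percent inhibition above the cutoff of mean plus 3 SD of all tested compounds, set per screening campaign, cut at about 20% in these data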;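 also: 0% = DMSO wells and 100% = biotin wells as full block of FRET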
Target sequence (Q9Y5X4 whole entry, looked up): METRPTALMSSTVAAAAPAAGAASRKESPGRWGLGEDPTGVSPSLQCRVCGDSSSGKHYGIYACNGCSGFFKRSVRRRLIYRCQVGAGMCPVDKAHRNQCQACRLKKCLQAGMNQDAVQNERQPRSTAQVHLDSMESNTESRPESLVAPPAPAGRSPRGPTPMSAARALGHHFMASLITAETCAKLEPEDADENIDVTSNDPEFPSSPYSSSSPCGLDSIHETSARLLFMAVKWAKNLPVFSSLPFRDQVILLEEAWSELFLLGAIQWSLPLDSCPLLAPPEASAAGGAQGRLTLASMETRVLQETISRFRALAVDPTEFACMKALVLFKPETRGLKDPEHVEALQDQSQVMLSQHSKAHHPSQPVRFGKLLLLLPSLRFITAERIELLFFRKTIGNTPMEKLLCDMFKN
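Test system: GST-NR2E3 and biotin-RetCOR proteins | Quantity: 1.35 nM GST-tagged NR2E3 final | Medium: Tris pH 7.5 | Also added: 7 nM biotin-RetCOR | Dosing: Compound at 4.8 µM, single dose | Timing: 5 h at 4 °C | Detection: Time-resolved FRET | Read-out basis: Percent inhibition | Benchmarks: Biotin wells as high control, 0.6% DMSO wells as low control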
Myeloid diff 2 – myeloid differentiation induction | actives 1% (n = 360,000) | ER-HoxA9 myeloid progenitors, lysozyme-GFP differentiation, flow cytometry | AID 624256 | calls only at 10 µM;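 active = normalized GFP-positive differentiation at or above the plate's own cutoff, the solvent-only control mean plus 3 SD; inconclusive = no clear call, values can overlap the other calls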;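 also: cells exposed to compound for four days before flow analysis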
NR2E3 ag-2 – agonists of human NR2E3 nuclear receptor. Q9Y5X4. CHO-S Gal4-NCOR/VP16-NR2E3 two-hybrid, luciferase. inhibition of corepressor binding, % at 3.98 µM. actives 0.35% (n = 360,000);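 active = inhibition above the mean of all tested compounds plus 3 SD, cut at about 70% in these data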;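 also: 0% = DMSO with NR2E3 transfected cells and 100% = cells lacking NR2E3 construct; higher means lower luciferase signal from less NR2E3 corepressor binding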
T cell modulator – T cell immune modulators affecting CD8 T cell-vesicle binding; response (vesicle binding), % at 7 µM; actives 0.068% (n = 330,000); 2C CD8+ T cell-vesicle binding, flow cytometry; active compounds read low; AID 2052;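 active = response, share of CD8 T cells binding vesicles, and their 90th percentile fluorescence all below set limits, cut at about 80% in these data, passing the limit was not always enough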;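 also: values below 100% mean blocked vesicle binding to the CD8+ T cells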
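material = purified 2C TCR transgenic mouse naive CD8+ T cells | controls = Unloaded micro-vesicles (low), QL9 vesicles with 0.7% DMSO (high) | detection = cytometric PE anti-B7-1 and Alexa647 anti-CD8 signals after 1% paraformaldehyde fixation | incubation = binding step 1.5 h, 37 °C, antibody labelling 20 min, ice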
GAA850 FXN act – activators of GAA850 frataxin (FXN) promoter | HEK293 lucGAA850 FXN promoter luciferase reporter, 24 h; percent of 10 µM SAHA response | activation, % at 6 µM | actives 0.56% (n = 360,000) | AID 540364;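 active = activation above the average of all compounds screened plus 3 SD, cutoff fixed separately per campaign, cut at about 7.5% in these data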;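 also: 0% = DMSO wells and 100% = 10 µM SAHA wells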
GAA30 counter – counter-screen for GAA850 frataxin promoter activators: GAA30 promoter activation; activation, % at 6 µM; HEK293 lucGAA30 FXN promoter luciferase, 24 h; DMSO = 0%, 5 µM ipriflavone = 100%; shares compounds with GAA850 FXN act; actives 66% (n = 1,900);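 active = mean activation above the mean of solvent-only control wells plus 3 SD, cut at about 22% in these data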;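 also: counterscreen of GAA850 promoter hits where activity marks nonselective or luminescence artifacts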
FXN GAA850 conf – confirmation of GAA850 frataxin (FXN) promoter activators; shares compounds with GAA850 FXN act; HEK293 lucGAA850 FXN promoter luciferase reporter, 24 h; 100% = activation by SAHA; activation, % at 6 µM; actives 86% (n = 1,900);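 active = mean activation above a set limit taken from the primary screen, cut at about 8% in these data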;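 also: 0% = DMSO wells and 100% = 10 µM SAHA wells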
* hit, by the source's call; i = inactive; ? = inconclusive; . = no result shown; + = active, no number. Sampled rows, rich in hits. Any-hit rate of the full collection: about 2%.

SMILES | NR2E3 ag-1 | Myeloid diff 2 | NR2E3 ag-2 | T cell modulator | GAA850 FXN act | GAA30 counter | FXN GAA850 conf
CCCCN1C(=O)C(=O)NC[C@@H]1Cc1ccc(O)cc1 | . | i | 9.2 | . | . | . | .
CC1(C)CC1C(=O)Nc1ccc([N+](=O)[O-])cc1Br (stereo not given) | -0.9 | i | -12.3 | 272.8 | 7.8* | 17.8 | 6.9
C=CCN1C(=O)/C(=C2/Sc3ccccc3N2CC)SC1=S | -3.5 | i | -4.6 | 298.1 | -0.4 | . | .
O=S1(=O)CC(N2CC=CC2)CN1Cc1ccc(F)cc1 (stereo not given) | . | i | 10.6 | . | . | . | .
COc1ccccc1N1CCN(c2ccc3c(c2)S(=O)(=O)c2cccc(C(=O)NCC4CC4)c2C3=O)CC1 | . | i | -5.8 | . | -5.3 | . | .
Cc1ccccc1CCN(C(=O)c1csnn1)C(C(=O)NC1CCCC1)c1ccncc1 (stereo not given) | 3.1 | i | 17.6 | 700.4 | 14.0* | 18.9 | 7.4
C=CCNc1sc(C(=O)c2ccccc2)c(N)c1-c1nc2ccccc2s1 | -0.9 | i | -40.8 | 398.1 | 8.0* | -5.4 | 10.7*
OC12CCCCC1C(c1ccc3c(c1)OCO3)N(Cc1ccc(F)cc1)CC2 (stereo not given) | -1.0 | i | -23.9 | 246.8 | 14.8* | 21.3 | 11.8*
COC(=O)c1ccc(-c2n[nH]c(=O)c3ccccc23)cc1 | 0.9 | i | -18.1 | 274.6 | -2.7 | . | .
COC(=O)c1sccc1NC(=O)COc1ccccc1Cl | 4.4 | i | -71.5 | 151.2 | 7.9* | 81.4* | 29.1*
O=C(Nc1ccccc1C(=O)Nc1ccccc1C(=O)O)c1ccccc1 | -5.5 | i | -2.2 | 283.9 | -2.2 | . | .
CCOC(=O)COn1c(=O)c(C)[n+]([O-])c2ccccc21 | 0.2 | i | -17.9 | 43.9 | -0.5 | . | .
N#Cc1c(N)n(CCc2ccc(F)cc2)c2nc3ccccc3nc12 | 1.4 | i | -13.3 | 625.6 | -0.4 | . | .
Nc1ccc2cc3[nH]c4cc(N)ccc4c3nc2c1 | . | ? | -51.3 | . | 11.7* | -83.7 | 0.5
COc1cc2oc(=O)cc(-c3ccc(-c4ccc(C)cc4)cc3)c2c(OC)c1OC | . | i | -30.0 | . | 0.0 | . | .
CN1C(=O)/C(=C\c2ccncc2)SC1=Nc1ccccc1 | 2.3 | i | -8.9 | 290.4 | 8.4* | -1.0 | 7.2
CC1(C(=O)NCc2cccnc2)CCN1C(=O)Cc1cccs1 (stereo not given) | . | i | 0.1 | . | -0.5 | . | .
COc1cc(C(=O)NC(=S)N(CCC#N)Cc2cccnc2)cc(OC)c1OC | . | i | 8.2 | 357.9 | -0.3 | . | .
CCOc1cc(/C=N\Nc2ccc([N+](=O)[O-])cc2)ccc1OCC(=O)Nc1ccc(C)c(C)c1 | 0.9 | . | -3.9 | 205.3 | -2.0 | . | .
CSc1ccc(Cn2c(C)c(C(=O)NCc3ccc4c(c3)OCO4)sc2=O)cc1 | . | i | -3.0 | . | -0.9 | . | .
COc1ccc(Nc2nccc(-c3cccc(N)c3)n2)cc1 | 3.3 | i | -29.8 | 206.7 | 13.1* | 130.5* | 100.4*
CC(C)Cc1ccc(C(C)C(N)=NCCc2ccccc2)cc1 (stereo not given) | . | i | 17.8 | 187.5 | 10.7* | -21.8 | 36.0*
Oc1ccc(Nc2ncnc3c2oc2ccccc23)cc1 | -2.4 | i | -46.4 | 469.9 | 11.6* | 143.2* | 39.7*
CCC(O)(CC)C(=O)NN(C(=O)Nc1csc2c1CCCC2)c1ccccc1 | 2.2 | i | 3.1 | 181.3 | 9.4* | 6.6 | 2.6
Cc1cccc(C)c1NC(=O)CN(C)C(=O)C1CCN(c2ncnc3sc(C)c(C)c23)CC1 | 0.6 | i | -2.9 | 298.4 | -1.0 | . | .
SMILES | NR2E3 ag-1 | Myeloid diff 2 | NR2E3 ag-2 | T cell modulator | GAA850 FXN act | GAA30 counter | FXN GAA850 conf
CCCN1CCN(C(c2cc3cc(OCC)ccc3[nH]c2=O)c2nnnn2C2CCCCC2)CC1 (stereo not given) | 0.1 | i | 10.3 | 137.2 | 10.7* | 16.9 | 7.9*
CC(C)c1ccc(N(C(=O)c2ccco2)C(C(=O)NC2CCCC2)c2ccncc2)cc1 (stereo not given) | 2.4 | i | -126.6 | 150.6 | 10.3* | 106.2* | 37.9*
COCCCNC(=O)c1cc(-c2cccnc2)nc2ccccc12 | -1.0 | i | 19.8 | 263.3 | 2.0 | . | .
C=CCn1nc2ccccc2c1OC | 1.1 | i | 8.1 | 555.1 | -0.5 | . | .
Nc1nc(SCc2ccc(Cl)cc2Cl)ns1 | -0.9 | i | -29.7 | 457.9 | 7.9* | 50.0* | 15.1*
Cc1ccc(-n2c(C)c(C)c3c(NCCO)ncnc32)cc1 | 1.3 | i | -67.8 | 533.9 | 7.9* | 89.2* | 30.9*
O=C(Cc1ccccc1)N/N=C/c1ccc2c(c1)OCO2 | -0.6 | i | -39.5 | 171.4 | 9.5* | 83.9* | 29.9*
c1ccc(CNc2nc(NCc3cccs3)nc3ccsc23)cc1 | . | i | 26.4 | . | 6.7 | . | .
O=C(Nc1cccs1)Nc1c(F)c(F)c(F)c(F)c1F | -1.0 | i | -0.3 | 276.5 | 1.2 | . | .
Cc1cn(CC(=O)NCCN2CCOCC2)c(=O)[nH]c1=O | . | i | -19.5 | . | 0.0 | . | .
COc1ccc2c(c1)[n+](=O)c(C(C)=O)c(C)n2[O-] | -1.0 | i | -17.6 | 296.1 | -0.8 | . | .
CCN(CC)c1ccc(S(=O)(=O)N2CCCCC2)cc1NC(=O)CSCc1c(C)noc1C | . | i | 7.2 | . | 10.4* | 21.1 | 22.2*
Cn1c(O)c(N=NC(=O)c2ccco2)c2ccccc21 | -8.4 | i | -147.1 | 106.3 | 8.4* | 144.4* | 38.4*
COc1cc2c(cc1OC)/C(=C/C(=O)c1ccccc1F)NCC2 | . | i | 19.3 | 168.6 | 8.3* | 16.6 | 12.4*
O=C(NCC1CCCO1)c1ccc(NS(=O)(=O)c2cccc([N+](=O)[O-])c2)cc1 (stereo not given) | -2.0 | i | -21.6 | 439.7 | 4.2 | . | .
Cc1ccc(N2CCN(C(=O)c3cccc([N+](=O)[O-])c3)CC2)cc1Cl | 3.1 | i | -2.4 | 211.3 | 0.4 | . | .
COc1ccc(OCCN2CCC(C(=O)NC(C)c3cccc4ccccc34)CC2)cc1 (stereo not given) | . | i | 5.5 | . | -2.9 | . | .
CCOc1ccc(C2C(C#N)=C(N)SC(N)=C2C#N)cc1OC | 9.8 | . | . | 328.2 | . | . | .
COc1ccc(C2CC(C(F)(F)F)n3ncc(C(=O)NCC4CCCO4)c3N2)cc1OC (stereo not given) | -1.1 | i | -18.5 | 125.8 | 8.2* | 9.1 | 10.9*
O=[N+]([O-])c1ccc2c(c1)-c1ccccc1C2=NO | . | i | -13.2 | . | -3.0 | . | .
CCOc1ccc(NC(=O)c2cc(S(=O)(=O)N3CCCCC3)c[nH]2)cc1 | 2.2 | i | -1.1 | 197.9 | 12.5* | 3.6 | 2.6
